Laboratory results published in ChEMBL document CHEMBL1124734, “Chalcogenapyrylium dyes as photochemotherapeutic agents. 2. Tumor uptake, mitochondrial targeting, and singlet-oxygen-induced inhibition of cytochrome c oxidase” (J Med Chem, 1990).

Legend:
[1] = Ability to inhibit the Mitochondrial cytochrome c Oxidase in isolated mitochondrial suspensions from R3230AC rat mammary adenocarcinomas; set-up: concentration or dose not given beside the values; settings: concentration not given here
Outline: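 Mitochondria isolated from subcutaneously transplanted R3230AC tumors in female Fischer 344 rats and stored at -70 °C. They were diluted in sucrose/KCl buffer (pH 7.4) to give a 0.45-0.60/min absorbance change of cytochrome c at 550 nm. Dye (10 μM) was added for 5 min in the dark at room temperature, then mitochondria were pelleted and resuspended. Samples were matched by absorbance (~1.5 OD) and irradiated with 375–800 nm light. The initial inhibition rate was taken over the first 5 min of exposure.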

[2] = Partition coefficient (logP); assay type: physicochemical; settings: octanol/water
Outline: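 Partitioning measured between n-octanol and water.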

Row | SMILES | inhibition [1] [%] | logP [2]
1 | CC(C)(C)C1=CC(=C/C=C/c2cc(C(C)(C)C)[s+]c(C(C)(C)C)c2)C=C(C(C)(C)C)S1 | 0.045 | 1.97
2 | CC(C)(C)C1=CC(=C/C=C/c2cc(C(C)(C)C)[o+]c(C(C)(C)C)c2)C=C(C(C)(C)C)O1 | 0 | 2.51
3 | CC(C)(C)C1=CC(=C/C=C/c2cc(C(C)(C)C)[te+]c(C(C)(C)C)c2)C=C(C(C)(C)C)O1 | 10.9 | 2.41
4 | CC(C)(C)C1=CC(=C/C=C/c2cc(C(C)(C)C)[s+]c(C(C)(C)C)c2)C=C(C(C)(C)C)O1 | 0.03 | –
5 | CC(C)(C)C1=CC(=C/C=C/c2cc(C(C)(C)C)[se+]c(C(C)(C)C)c2)C=C(C(C)(C)C)S1 | 4.05 | 2.39
6 | CC(C)(C)C1=CC(=C/C=C/c2cc(C(C)(C)C)[se+]c(C(C)(C)C)c2)C=C(C(C)(C)C)O1 | 2.55 | –
7 | CC(C)(C)C1=CC(=C/C=C/c2cc(C(C)(C)C)[te+]c(C(C)(C)C)c2)C=C(C(C)(C)C)[Se]1 | 3 | 2.41
8 | CC(C)(C)C1=CC(=C/C=C/c2cc(C(C)(C)C)[se+]c(C(C)(C)C)c2)C=C(C(C)(C)C)[Se]1 | 4.2 | 1.92
9 | CC(C)(C)C1=CC(=C/C=C/c2cc(C(C)(C)C)[te+]c(C(C)(C)C)c2)C=C(C(C)(C)C)[Te]1 | – | 2.02
